Test results: ChEMBL document CHEMBL1667725, “Tuberatolides, potent FXR antagonists from the Korean marine tunicate Botryllus tuberatus” (J Nat Prod, 2011)
Calls of active or inactive are those of the source. The calls are words filed in the database; no cut-off is given here.

Biological target: T1, Bile acid receptor (Homo sapiens) (UniProt Q96RI1)
T1 sequence (whole entry): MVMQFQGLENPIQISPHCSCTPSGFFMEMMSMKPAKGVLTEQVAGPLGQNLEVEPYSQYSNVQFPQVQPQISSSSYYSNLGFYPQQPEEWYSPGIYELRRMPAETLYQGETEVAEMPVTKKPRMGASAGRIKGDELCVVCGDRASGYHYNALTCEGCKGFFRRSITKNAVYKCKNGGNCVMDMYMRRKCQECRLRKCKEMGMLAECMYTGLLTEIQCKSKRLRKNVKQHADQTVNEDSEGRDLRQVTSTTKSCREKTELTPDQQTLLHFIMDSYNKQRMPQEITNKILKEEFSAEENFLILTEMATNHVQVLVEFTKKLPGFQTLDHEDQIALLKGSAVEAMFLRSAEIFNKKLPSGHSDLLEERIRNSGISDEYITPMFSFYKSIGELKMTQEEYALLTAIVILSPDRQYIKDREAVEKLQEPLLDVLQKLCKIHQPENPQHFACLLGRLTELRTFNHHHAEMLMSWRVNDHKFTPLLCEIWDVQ
Experiment: Binding affinity to human FXR ligand binding domain cell free system assessed as release of co-activator peptide SRC-1 after 1 hr by surface plasmon resonance method
In short: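 BIAcore SPR: hFXR LBD (4 µM) preincubated 1 h with compound plus 50 µM CDCA, then injected over a sensor chip bearing immobilized SRC-1 co-activator peptide; co-activator peptide binding to the LBD monitored.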

SMILES	Activity
CC(C)=CCCC1=C[C@@H](C/C(C)=C/CC[C@]2(C)C=Cc3cc(O)cc(C)c3O2)OC1=O [2'-EPI-TUBERATOLIDE B]	Active
CC(C)=CCC/C(=C/CC/C(C)=C/CC[C@]1(C)C=Cc2cc(O)cc(C)c2O1)C(=O)O [(R)-SARGACHROMENOL]	Active
CC(C)=CCC/C(=C/CC/C(C)=C/CC[C@@]1(C)C=Cc2cc(O)cc(C)c2O1)C(=O)O [(S)-SARGACHROMENOL]	Active
CC(=O)CC/C=C(\C)C[C@@H]1C=C(CCC=C(C)C)C(=O)O1 [TUBERATOLIDE A]	Active
CC(C)=CCCC1=C[C@@H](C/C(C)=C/CC[C@@]2(C)C=Cc3cc(O)cc(C)c3O2)OC1=O [TUBERATOLIDE B]	Active
CC(C)=CCCC1=C[C@@H](C/C(C)=C/CC/C(C)=C/CC2=CC(=O)C=C(C)C2=O)OC1=O [YEZOQUINOLIDE]	Active
